Screens (PubChem BioAssay)
C8 TRAIL sens: sensitizes caspase-8 expressing cells to TRAIL; inhibition (viability loss, TRAIL sensitization), % at 10 µM; 1% of 360,000 active; AID 624354; NB7+C8 cells + TRAIL, ATPlite viability luminescence;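 active = compounds causing at least 50% loss of cell viability in the single-dose screen, relative to plate controls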
FLuc stim CS: affects firefly luciferase, flagging false hits in luciferase stimulation screens; P08659; ATPlite luciferase biochemical, luminescence, 10 min; 0 = ATP-free wells, 1 = DMSO control; activation factor at 10 µM; 200,000 tested, under 10 active; AID 1027;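 active = luciferase activation factor, scaled between plate controls, of at least 2 with compound at 10 µM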
Target sequence (P08659 whole entry, looked up): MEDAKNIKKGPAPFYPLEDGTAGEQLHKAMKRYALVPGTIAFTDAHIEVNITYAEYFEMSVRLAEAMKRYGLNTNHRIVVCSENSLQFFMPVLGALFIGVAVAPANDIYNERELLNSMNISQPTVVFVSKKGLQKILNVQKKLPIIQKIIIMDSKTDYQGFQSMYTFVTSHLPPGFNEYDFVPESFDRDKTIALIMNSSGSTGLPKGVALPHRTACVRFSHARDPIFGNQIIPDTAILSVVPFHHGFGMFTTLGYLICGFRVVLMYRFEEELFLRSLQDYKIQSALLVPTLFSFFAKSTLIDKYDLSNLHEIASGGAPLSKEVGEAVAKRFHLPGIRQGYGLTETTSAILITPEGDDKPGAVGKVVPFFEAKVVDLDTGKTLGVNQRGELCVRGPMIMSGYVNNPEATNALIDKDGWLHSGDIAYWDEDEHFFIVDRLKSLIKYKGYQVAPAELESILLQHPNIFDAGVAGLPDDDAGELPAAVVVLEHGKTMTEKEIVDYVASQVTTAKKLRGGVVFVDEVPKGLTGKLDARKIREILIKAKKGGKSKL
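Assay system: Luciferase/luciferin detection reagent, cell-free biochemical luciferase assay / Read-out: luciferase activation / Benchmarks: No-ATP low control, compound-free enzyme-plus-ATP high control / Medium: PBS buffer for ATP / Detection: luminescence measurement of luciferase light output / Schedule: 10 min at ambient temperature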
APP 5'UTR act: APP 5'UTR luciferase reporter activation; 1% of 190,000 active; activation, % at 2 µM; SH-SY5Y APP 5'UTR luciferase reporter, luminescence; zero percent = DMSO vehicle wells;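 active = activation above a set limit, based on mean plus 3 SD of controls, cut at about 140% in these data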
PPC-1+TRAIL kill: compounds killing PPC-1 cancer cells with TRAIL present (potentiator screen, no TRAIL-free arm). PPC-1 cells + TRAIL, ATPLite viability luminescence. cell killing (% activity), % at 4 µM or 5 µM. 0.41% of 220,000 active. AID 1443;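 active = cell killing above 50% in the first pass at 4 µM, then a duplicate retest at 5 µM averaging 50% or more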;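 note: plate controls were cells with TRAIL plus DMSO for no effect and medium-only wells lacking cells for full effect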
NF-kB neuron act: NF-kB expression increase, human neuronal cells; fold change at 12.5 µM; 1.6% of 190,000 active; NF-kB reporter expression; hits give high values; AID 1239; in the data active = fold change above about 3.3
FLuc inh counter: counter-screen for luciferase assay inhibitors: firefly luciferase inhibition | ATPLite firefly luciferase biochemical luminescence, 10 min | inhibition, % at 10 µM | 1.5% of 200,000 active | AID 1006;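 active = inhibition above about 50% when tested at 10 µM, limit read from the data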
* marks the source's active call; other numbers are inactive results. In the library only some 2.2% were active in any assay of this set; here they are far more common.

Results for COc1cccc(CNC(=O)c2cc(S(=O)(=O)N3CCOCC3)cn2C)c1 ?
C8 TRAIL sens: 12

What do the screens show for `O=C(Oc1cccc(-c2cnc3ccccc3n2)c1)c1ccco1`?
C8 TRAIL sens: 22; FLuc stim CS: 0.9; APP 5'UTR act: 122; PPC-1+TRAIL kill: 21; NF-kB neuron act: 3.5*; FLuc inh counter: 5

How did COc1ccc(-n2nc(C(=O)NCC(=O)N3CCN(c4ccccc4)CC3)c3ccccc3c2=O)c(OC)c1 do in these assays?
C8 TRAIL sens: 62*

What do the screens show for `CCNC(=S)NNC(=O)c1csc2c1CCC(C)C2` (stereo unspecified)?
C8 TRAIL sens: -10; FLuc stim CS: 1; APP 5'UTR act: 24; PPC-1+TRAIL kill: 17; NF-kB neuron act: 1.4; FLuc inh counter: -2

How did COc1ccc(N2CCN(C(=O)COC(=O)Cc3cccc(OC)c3)CC2)cc1 do in these assays?
C8 TRAIL sens: 2

What do the screens show for `CCCCCCCCC(c1nc2ccccc2[nH]1)N1CCN=C1c1cc2ccccc2[nH]1` (stereo unspecified)?
C8 TRAIL sens: 87*

How did CCOc1ccc(S(=O)(=O)N2CCN(C(=O)CCOc3ccccc3C)CC2)cc1 do in these assays?
C8 TRAIL sens: 9

How did Cn1c(-c2nnn(-c3ccc(F)cc3)n2)cc2ccccc21 do in these assays?
FLuc stim CS: 0.6; APP 5'UTR act: 159*; PPC-1+TRAIL kill: 18; NF-kB neuron act: 4.1*; FLuc inh counter: 41

How did CCCCN1C=CC(=C2N=c3cccc([N+](=O)[O-])c3=N2)C=C1 do in these assays?
C8 TRAIL sens: -2; FLuc stim CS: 1; APP 5'UTR act: 28; PPC-1+TRAIL kill: 16; NF-kB neuron act: 1; FLuc inh counter: 1

How did COc1cccc(CNc2ccc(Br)cn2)c1O do in these assays?
C8 TRAIL sens: 26; FLuc stim CS: 0.4; APP 5'UTR act: 152*; PPC-1+TRAIL kill: 29; NF-kB neuron act: 6.3*; FLuc inh counter: 62*

How did CC(=O)N1CCc2cc(NC(=O)c3ccc(C)cc3)ccc21 do in these assays?
C8 TRAIL sens: 41; FLuc stim CS: 0.3; APP 5'UTR act: 2; PPC-1+TRAIL kill: 37; NF-kB neuron act: 3.6*; FLuc inh counter: 73*

What do the screens show for `C=CCOC(=O)c1[nH]c2c(c1C)C(=O)CC(c1ccco1)C2` (stereo unspecified)?
FLuc stim CS: 1; APP 5'UTR act: -97; PPC-1+TRAIL kill: 7; NF-kB neuron act: 4.7*; FLuc inh counter: -4

What do the screens show for `CCCCCN=C(N)N/N=C/c1c[nH]c2ccc(OC)cc12`?
C8 TRAIL sens: 94*

How did Cc1ccc(NC(=O)/C=C/c2ccc3c(c2)OCO3)nc1 do in these assays?
C8 TRAIL sens: 41; FLuc stim CS: 0.6; APP 5'UTR act: 152*; PPC-1+TRAIL kill: 34; NF-kB neuron act: 0.97; FLuc inh counter: 43

Results for c1ccc2sc(Nc3nc4cc5c(cc4s3)OCO5)nc2c1 ?
C8 TRAIL sens: 11; FLuc stim CS: 0.5; APP 5'UTR act: 195*; PPC-1+TRAIL kill: 20; NF-kB neuron act: 4.7*; FLuc inh counter: 46

How did Cc1ccc(NC(=O)CSc2nnc(NC3CC3)s2)cc1S(=O)(=O)N1CCOCC1 do in these assays?
C8 TRAIL sens: -6

How did Cc1ccc(N2NC(C)(c3cccs3)NC2=S)cc1 (stereo unspecified) do in these assays?
C8 TRAIL sens: 5; FLuc stim CS: 1; APP 5'UTR act: 53; PPC-1+TRAIL kill: 22; NF-kB neuron act: 3.3*; FLuc inh counter: -3

How did Cc1ccc2nc(N3C(=O)CNC3=S)sc2c1 do in these assays?
C8 TRAIL sens: 32; PPC-1+TRAIL kill: 34

Results for O=C(Nc1cc(Cl)ccc1Cl)c1ccco1 ?
C8 TRAIL sens: 3

How did CC(C)c1onc(C(=O)N2CCCCCC2)c1[N+](=O)[O-] do in these assays?
C8 TRAIL sens: 3; FLuc stim CS: 1; APP 5'UTR act: -5; PPC-1+TRAIL kill: 3; NF-kB neuron act: 0.85; FLuc inh counter: -4

How did CCC(CC)c1nnc(NC(=O)c2ccc3ccccc3n2)s1 do in these assays?
C8 TRAIL sens: 18; FLuc stim CS: 0.9; APP 5'UTR act: 95; PPC-1+TRAIL kill: 1; NF-kB neuron act: 4.9*; FLuc inh counter: 14

Results for Cc1nc(-c2ccc(NC(=O)c3ccco3)cc2)cs1 ?
C8 TRAIL sens: 94*

What do the screens show for `CC(C)(C)OC(=O)NCc1ccc(CNC(=O)c2[nH]cnc2C(=O)Nc2ccccc2F)cc1`?
C8 TRAIL sens: 56*

Results for COc1ccc(-c2nn(-c3ccccc3)cc2C(=O)Nc2ccc(C(=O)O)cc2)cc1OC ?
C8 TRAIL sens: 13

What do the screens show for `C[C@@H]1[C@H](O)C[C@@]23COC(=O)C2=CCCC3[C@@]1(C)CCC1COC(=O)C1` (stereo partly specified)?
C8 TRAIL sens: -12

Results for CCOC(=O)c1ccc(N2C(=O)C3C(/C=C/c4ccccc4)OC4(C(=O)c5ccccc5C4=O)C3C2=O)cc1 (stereo unspecified) ?
C8 TRAIL sens: -10; FLuc stim CS: 1.1; APP 5'UTR act: -4; PPC-1+TRAIL kill: 55*; NF-kB neuron act: 1.3; FLuc inh counter: -8

Results for N#Cc1cccnc1N1CCN(C(=O)c2cccc3c2C(=O)c2ccc(Cl)cc2S3(=O)=O)CC1 ?
C8 TRAIL sens: 78*

How did O=C(COC(=O)c1ccc(O)cc1O)NC(=O)Cc1ccccc1 do in these assays?
C8 TRAIL sens: -17

How did Cc1cc(/C=N/NC(=O)c2cccs2)c(C)n1-c1cnccn1 do in these assays?
C8 TRAIL sens: 15; FLuc stim CS: 0.5; APP 5'UTR act: 39; PPC-1+TRAIL kill: 18; NF-kB neuron act: 2.8; FLuc inh counter: 55*

How did O=Cc1[nH]c2ccccc2c1N(C(=O)CCl)c1ccc([N+](=O)[O-])cc1 do in these assays?
C8 TRAIL sens: -26; PPC-1+TRAIL kill: 4

Results for CC(C)(C)c1ccc(C(=O)Nc2cnccn2)cc1 ?
C8 TRAIL sens: 75*; FLuc stim CS: 0.1; APP 5'UTR act: 173*; PPC-1+TRAIL kill: -16; NF-kB neuron act: 6.4*; FLuc inh counter: 86*

How did C=CCN1C(=O)/C(=C2/Sc3ccc(OC)cc3N2C)SC1=Nc1cccc(O)c1 do in these assays?
C8 TRAIL sens: 11; FLuc stim CS: 1.1; APP 5'UTR act: -13; PPC-1+TRAIL kill: 10; NF-kB neuron act: 1.5; FLuc inh counter: -9

What do the screens show for `CCN(CC)c1ccc(N=Nc2nn(C)c(C)c2[N+](=O)[O-])cc1`?
C8 TRAIL sens: 63*; FLuc stim CS: 0.2; APP 5'UTR act: 142*; PPC-1+TRAIL kill: 42; NF-kB neuron act: 5.7*; FLuc inh counter: 76*
